Measurements gathered from unrelated publications.
Lines come from different studies, so protocols differ.
CDK4 with cyclin D1: Cyclin-dependent kinase 4, with cyclin D1 (CDK4, Homo sapiens, UniProt P11802)
CDK4 with cyclin D3: Cyclin-dependent kinase 4, with cyclin D3 (CDK4, Homo sapiens, UniProt P11802)
CDK4: Cyclin-dependent kinase 4 (CDK4, Homo sapiens, UniProt P11802)

Compound | target | assay | conditions | measurement | value
CNS(=O)(=O)c1ccc(Nc2ncc(C(F)(F)F)c(N3CCC[C@](C)(O)C3)n2)c(C)c1 | CDK4 with cyclin D1 | binding, competition with immobilised ligand | 1 µM | remaining binding | 46%
C1=C/COCc2cc(ccc2OCCN2CCCC2)Nc2nccc(n2)-c2cccc(c2)COC/1 | CDK4 with cyclin D3 | binding | 0.1 µM | remaining binding | 25%
C[C@]1(O)CCCN(c2nc(Nc3ccc(S(=O)(=O)N[C@H]4CC[C@H](CN5CCN(c6ccc(C7CCC(=O)NC7=O)cc6F)CC5)CC4)cc3Cl)ncc2C(F)(F)F)C1 (stereo partly drawn) | CDK4 | binding, competition with immobilised ligand | 1 µM | remaining binding | 93%
COc1ccc2[nH]c3c4[nH]c5ccc(OC)cc5c4c4c(c3c2c1)C(=O)NC4=O | CDK4 with cyclin D1 | binding | 1 µM | remaining binding | 82%
CC#CC(=O)N1CCC[C@H]1c1nc(-c2ccc(C(=O)Nc3ccccn3)cc2)c2c(N)nccn12 | CDK4 with cyclin D3 | enzyme activity, inhibitor | 1 µM | inhibition | 0%
C[C@]1(O)CCCN(c2nc(Nc3ccc(S(=O)(=O)N[C@H]4CC[C@H](CN5CCN(c6ccc(C7CCC(=O)NC7=O)cc6F)CC5)CC4)cc3F)ncc2C(F)(F)F)C1 (stereo partly drawn) | CDK4 with cyclin D1 | binding, competition with immobilised ligand | 1 µM | remaining binding | 97%
Cc1cc(O)c(-c2ccc([C@@H](C)CN(C)C)cc2)c2c1[nH]c(=O)c1sccc12 | CDK4 | enzyme activity, inhibitor | 0.1 µM | inhibition | 4.95%
C=CC(=O)N1CCC([C@@H]2CCNc3c(C(N)=O)c(-c4ccc(Oc5ccccc5)cc4)nn32)CC1 | CDK4 with cyclin D3 | enzyme activity, inhibitor | 1 µM | inhibition | 0%
CN1CCN(C(=O)c2ccc(NC(=O)Nc3ccc(N(C)c4ccnc(Nc5ccc(CS(C)(=O)=O)cc5)n4)cc3)cc2)CC1 | CDK4 | binding | 1 µM | remaining binding | 83%
CO[C@@H]1[C@H](N(C)C(=O)c2ccccc2)C[C@H]2O[C@]1(C)n1c3ccccc3c3c4c(c5c6ccccc6n2c5c31)C(=O)NC4 | CDK4 with cyclin D3 | enzyme activity, inhibitor | 1 µM | inhibition | 2%
CCCCC(=O)Nc1ccc(-c2ccc3ncn(CCC)c(=O)c3c2)cn1 | CDK4 with cyclin D1 | binding, competition with immobilised ligand | 0.5 µM | remaining binding | 100%
Cc1ccc(NC(=O)c2ccnc(C(F)(F)F)c2)cc1-c1cc(OCCO)nc(N2CCOCC2)c1 | CDK4 with cyclin D3 | binding | 1 µM | remaining binding | 100%
